Here are results for two compounds from ChEMBL document CHEMBL1138590, “Discovery of novel dihydro-9,10-ethano-anthracene carboxamides as glucocorticoid receptor modulators” (Bioorg Med Chem Lett, 2009).

In one experiment the target is T1, Progesterone receptor (Homo sapiens, UniProt P06401).
T1 sequence (P06401 whole entry): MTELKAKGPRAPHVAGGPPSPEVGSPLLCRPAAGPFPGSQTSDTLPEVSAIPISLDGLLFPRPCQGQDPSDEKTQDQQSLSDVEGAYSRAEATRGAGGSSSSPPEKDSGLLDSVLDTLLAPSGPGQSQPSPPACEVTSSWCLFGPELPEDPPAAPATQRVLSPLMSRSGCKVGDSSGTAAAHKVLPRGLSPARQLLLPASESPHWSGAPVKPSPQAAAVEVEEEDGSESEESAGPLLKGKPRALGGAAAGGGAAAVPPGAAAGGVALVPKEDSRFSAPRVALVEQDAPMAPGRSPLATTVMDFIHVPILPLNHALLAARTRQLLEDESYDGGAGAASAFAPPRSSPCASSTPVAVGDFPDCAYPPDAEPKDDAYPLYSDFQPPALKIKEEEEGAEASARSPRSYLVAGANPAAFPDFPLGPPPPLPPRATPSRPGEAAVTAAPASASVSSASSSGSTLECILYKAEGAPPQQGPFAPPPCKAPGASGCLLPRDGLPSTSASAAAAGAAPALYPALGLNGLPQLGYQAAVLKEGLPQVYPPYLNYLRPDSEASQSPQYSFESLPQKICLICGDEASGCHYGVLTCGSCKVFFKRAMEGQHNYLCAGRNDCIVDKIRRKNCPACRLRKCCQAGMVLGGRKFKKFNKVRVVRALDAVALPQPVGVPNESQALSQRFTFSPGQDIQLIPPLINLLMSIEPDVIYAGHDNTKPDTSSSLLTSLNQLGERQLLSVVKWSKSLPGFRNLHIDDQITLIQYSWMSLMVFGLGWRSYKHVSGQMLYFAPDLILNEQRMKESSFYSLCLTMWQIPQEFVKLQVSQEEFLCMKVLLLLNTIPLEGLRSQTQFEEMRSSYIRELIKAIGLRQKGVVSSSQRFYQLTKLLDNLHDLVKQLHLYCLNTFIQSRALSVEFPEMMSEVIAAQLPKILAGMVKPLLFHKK
The experiment in a line: Displacement of […] from progesterone receptor by fluorescence polarization assay. The essentials:
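Fluorescence polarization competition binding: the test compound competes with a fluorescently labelled ligand for binding to the full-length receptor or its ligand-binding domain. IC50 is fitted from the polarization signal with a four-parameter logistic equation. Ki is derived by Cheng–Prusoff, Ki = IC50/(1 + ligand concentration/Kd). Values are means of duplicate experiments.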
(In fluorescence polarisation assays a small probe gives low polarisation when free and higher when bound to something large.)

For experiment [1], the target named is T2, Mineralocorticoid receptor (Homo sapiens) (UniProt P08235).
T2 sequence (whole entry): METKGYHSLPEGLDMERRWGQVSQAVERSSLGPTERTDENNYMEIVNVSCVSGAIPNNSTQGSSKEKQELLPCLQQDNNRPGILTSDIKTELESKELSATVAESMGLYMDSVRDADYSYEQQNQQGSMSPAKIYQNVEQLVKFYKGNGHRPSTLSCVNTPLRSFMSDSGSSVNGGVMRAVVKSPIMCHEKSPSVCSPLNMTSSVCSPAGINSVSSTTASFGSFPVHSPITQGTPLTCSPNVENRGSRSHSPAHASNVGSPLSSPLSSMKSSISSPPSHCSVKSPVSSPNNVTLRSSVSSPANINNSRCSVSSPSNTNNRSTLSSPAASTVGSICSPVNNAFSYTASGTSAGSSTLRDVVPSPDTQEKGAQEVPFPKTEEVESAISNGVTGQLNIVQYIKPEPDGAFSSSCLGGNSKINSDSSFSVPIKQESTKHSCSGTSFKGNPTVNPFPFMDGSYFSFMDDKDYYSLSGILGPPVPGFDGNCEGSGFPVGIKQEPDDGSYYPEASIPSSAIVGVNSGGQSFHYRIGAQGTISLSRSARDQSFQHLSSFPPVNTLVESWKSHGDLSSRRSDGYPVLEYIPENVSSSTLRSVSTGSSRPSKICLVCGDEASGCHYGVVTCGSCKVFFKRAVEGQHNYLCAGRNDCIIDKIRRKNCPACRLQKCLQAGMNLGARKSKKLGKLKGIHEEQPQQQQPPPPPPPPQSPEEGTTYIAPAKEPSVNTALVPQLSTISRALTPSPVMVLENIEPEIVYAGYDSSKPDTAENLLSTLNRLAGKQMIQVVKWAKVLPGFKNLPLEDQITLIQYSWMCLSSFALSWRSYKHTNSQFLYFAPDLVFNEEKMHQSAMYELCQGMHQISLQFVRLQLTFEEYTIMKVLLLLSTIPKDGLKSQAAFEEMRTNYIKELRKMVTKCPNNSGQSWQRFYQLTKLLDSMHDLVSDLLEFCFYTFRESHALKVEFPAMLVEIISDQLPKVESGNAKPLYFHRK
The experiment in a line: Antagonist activity at mineralocorticoid receptor in human A549 cells assessed as inhibition of 1.25 nM aldosterone-induced effect at 0.1 uM. In kind it is functional, cell-based.

In experiment [2] the target is T3, Glucocorticoid receptor (Homo sapiens, UniProt P04150).
T3 sequence (P04150 whole entry): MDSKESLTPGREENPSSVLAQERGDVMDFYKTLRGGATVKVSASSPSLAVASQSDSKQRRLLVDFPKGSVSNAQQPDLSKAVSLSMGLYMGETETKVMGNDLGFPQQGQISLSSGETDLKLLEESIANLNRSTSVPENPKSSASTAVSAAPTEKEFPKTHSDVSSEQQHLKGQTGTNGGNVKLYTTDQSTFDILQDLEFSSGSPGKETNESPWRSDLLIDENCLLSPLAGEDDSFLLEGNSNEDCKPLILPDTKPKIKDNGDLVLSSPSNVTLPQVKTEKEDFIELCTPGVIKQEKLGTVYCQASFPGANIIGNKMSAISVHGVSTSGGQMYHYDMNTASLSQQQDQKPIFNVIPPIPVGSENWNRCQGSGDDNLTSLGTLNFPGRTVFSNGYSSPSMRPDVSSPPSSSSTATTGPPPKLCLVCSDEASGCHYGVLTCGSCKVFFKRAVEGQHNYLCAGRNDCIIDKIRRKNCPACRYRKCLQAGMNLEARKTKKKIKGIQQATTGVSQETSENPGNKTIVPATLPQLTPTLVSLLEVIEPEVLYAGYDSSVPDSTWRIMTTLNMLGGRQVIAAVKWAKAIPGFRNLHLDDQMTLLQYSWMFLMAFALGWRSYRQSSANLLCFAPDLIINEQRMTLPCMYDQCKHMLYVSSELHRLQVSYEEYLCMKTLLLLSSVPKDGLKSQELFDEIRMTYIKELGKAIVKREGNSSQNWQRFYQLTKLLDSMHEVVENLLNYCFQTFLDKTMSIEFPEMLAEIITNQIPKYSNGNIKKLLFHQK
The experiment can be described thus: Agonist activity at GR ligand binding domain expressed in human NP1 cells assessed as glucocorticoid response element transactivation by GAL4 luciferase reporter gene assay. The class given is cell-based.

Experiment [3] addresses T3, Glucocorticoid receptor. The experiment can be described thus: Transrepression activity at GR in IL-1-beta-stimulated human A549 cells assessed as inhibition of NF-kappaB-dependent E-selectin transcription by luciferase reporter gene assay. In kind it is cell-based. For orientation: In a reporter assay the amount or activity of a reporter protein is the signal.

Turning to `C[C@@]1(C(=O)Nc2nccs2)CC2c3ccccc3C1c1ccccc12`, the affinity at Progesterone receptor, expressed as Ki, was 147 nM. Further, in experiment [1], the inhibition came out at 3%.
Take `C[C@@]1(C(=O)Nc2nccs2)CC2(C#N)c3ccccc3C1c1ccccc12`: the EC50 on Glucocorticoid receptor [2] was more than 10000 nM; on Glucocorticoid receptor [3], 19.4 nM. At Progesterone receptor, this compound showed an inhibition constant (Ki) of 34 nM. For the same compound, the inhibition in experiment [1] turned out to be 47%.

In general, Ki refers to a dissociation constant, usually derived from enzyme kinetics or from competition with a known ligand. The term inhibition denotes the drop in the measured response relative to a control, in per cent. Broadly, the EC50 is the concentration at which the effect is half-maximal.
